Source: PubChem BioAssay
OXTR ag = human OXTR agonists, primary screen, fluorescence, CHO-OTR cells, Fluo-8 calcium; Oxytocin receptor (Homo sapiens), P30559; activation, % at 3 µM; 320,000 compounds, 0.32% hits; Fluo-8 calcium fluorescence; normalized: DMSO 0%, oxytocin 100%;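 active = activation above the mean of all tested compounds plus 3 SD, cutoff set per screening run, cut at about 20% in these data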;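 also: peak over basal fluorescence ratio from a 100 s FLIPR kinetic read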
OXTR potentiator = human OXTR potentiators, primary screen, fluorescence, CHO-OTR cells, Fluo-8 calcium; activation, % at 3 µM; Fluo-8 calcium fluorescence, potentiator mode; 0% = oxytocin EC15, 100% = EC100; 320,000 compounds, 0.061% hits;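 active = activation above that plate's cutoff, the mean activation of tested compounds plus 3 SD, cut at about 6.6% in these data, passing the limit was not always enough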;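 also: 100% uses oxytocin at 75 nM as the full agonist control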
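Material: human OTR in CHO cells. Compound: 3.0 µM, one dose. Timing: compound 6 min at room temperature before oxytocin, 100 s read. Evaluation: % activation of max/min ratio relative to oxytocin controls. Replication: single well per compound, singlicate. Signal: Fluo-8 calcium dye fluorescence.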
OX1R antag-1 = antagonists of human orexin 1 receptor (OX1R); inhibition, % at 6.6 µM; OX1R-expressing cells, FRET antagonist read-out; Orexin/Hypocretin receptor type 1 (Homo sapiens), O43613; 330,000 compounds, 1.8% hits; in the data active = inhibition mostly above about 38%, no sharp cut-off; inactive = mostly below about 40%;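 also: 0% = agonist challenge alone and 100% = reference antagonist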
Target sequence (O43613 whole entry, looked up): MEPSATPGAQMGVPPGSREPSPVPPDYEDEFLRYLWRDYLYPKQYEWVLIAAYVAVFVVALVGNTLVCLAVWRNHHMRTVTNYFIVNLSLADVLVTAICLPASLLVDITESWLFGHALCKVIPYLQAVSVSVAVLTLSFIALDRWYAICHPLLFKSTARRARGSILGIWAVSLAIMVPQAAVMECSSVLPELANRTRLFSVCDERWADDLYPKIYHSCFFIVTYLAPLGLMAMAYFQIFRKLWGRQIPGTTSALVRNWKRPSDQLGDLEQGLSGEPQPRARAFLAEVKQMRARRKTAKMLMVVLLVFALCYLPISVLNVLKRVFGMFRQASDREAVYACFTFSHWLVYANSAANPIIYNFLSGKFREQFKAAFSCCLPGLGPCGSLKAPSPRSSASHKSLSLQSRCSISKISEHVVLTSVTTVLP
V1R ag counter = agonists of human V1a receptor, primary screen, counter-screen for OXTR agonist project, fluorescence, CHO-V1R cells; activation, % at 3 µM; Fluo-8 calcium fluorescence, agonist mode; 0% DMSO, 100% 3 nM vasopressin; 320,000 compounds, 0.25% hits; Vasopressin V1a receptor (Homo sapiens), P37288;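 active = activation above the mean activation of all tested compounds plus 3 SD, per screening run, cut at about 20% in these data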;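 also: signal is peak over basal fluorescence ratio across a 100 second FLIPR read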
CHO parental Ca = ATP-evoked calcium signal inhibitors, parental CHO, primary screen, counter-screen for OX1R antagonist project, cell-based, fluorescence, Fluo-8 calcium dye | parental CHO-K1, ATP-induced calcium, Fluo-8 fluorescence | inhibition, % at 5.6 µM | 330,000 compounds, 0.63% hits;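 active = inhibition above that plate's mean sample inhibition plus 3 SD, cut at about 26% in these data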;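 also: 0% = ATP-challenged DMSO wells and 100% = DMSO wells without ATP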
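Assay system: untransfected parental CHO cell line. Also added: ATP agonist challenge. Dosing: one dose, 5.6 µM nominal. Measured by: Fluo-8 fluorescence. Read-out: % inhibition. Benchmarks: ATP wells versus no-ATP DMSO wells. Repeats: no replicates.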
OX1R antag-2 = OX1R (HCRTR1) antagonists, primary screen, fluorescence, CHO/OX1R cells, Fluo-8 calcium, orexin A; Orexin/Hypocretin receptor type 1 (Homo sapiens), O43613; Fluo-8 calcium fluorescence; inhibition, % at 5 µM; 330,000 compounds, 0.43% hits; AID 434989, 2010;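 active = inhibition above its plate's threshold, mean inhibition of all tested compounds on the plate plus 3 SD, cut at about 37% in these data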;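 also: 0% = orexin A challenge wells and 100% = SB-334867-A antagonist wells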
Starred values were filed as active, the others as inactive. Only some compounds are listed: those with a hit (about 2.6% of all), similar ones and a draw of the others.

SMILES	OXTR ag	OXTR potentiator	OX1R antag-1	V1R ag counter	CHO parental Ca	OX1R antag-2
Fc1ccc(-c2ccc(Nc3cccc(F)c3)nn2)cc1	-1.7	-5.6	13.0	-0.3	43.6*	-0.2
Cc1nn(C(C)C(=O)NCc2ccco2)c(C)c1[N+](=O)[O-] (centres undefined)	-0.1	-0.3	9.3	1.7	-4.0	-4.7
O=C(NCC1CCCCC1)c1cc(S(=O)(=O)N2CCOCC2)ccc1F	1.0	-0.8	7.2	0.6	-16.8	-28.5
CC(=O)OC[C@]12CC[C@H]3[C@@](C)(CC[C@H]4C(C)(C)CCC[C@]34C)[C@@H]1C[C@@H](C1=CC(=O)O[C@@H]1OC(C)=O)O2	-0.1	-5.1	7.3	0.5	1.9	-12.2
Cc1cc(C)cc(C(=O)NCC(=O)OCC(=O)NC2CC2)c1	-0.3	-1.2	3.9	2.3	-1.7	5.8
CCOc1ccccc1NC(=O)C1CCCN(S(=O)(=O)c2ccc3c(c2)C(C)(C)C(=O)N3C)C1 (centres undefined)	-0.3	-5.7	11.0	1.7	-10.0	-26.5
O=C(CCCNS(=O)(=O)c1cccc2nsnc12)NC1CCCCC1	0.3	-2.5	80.2*	-0.4	-11.7	-19.7
C[C@H](CO)N1C[C@H](C)[C@@H](CN(C)S(C)(=O)=O)Oc2c(NC(=O)Nc3ccccc3)cccc2C1=O	-0.1	-7.0	2.6	0.1	-9.2	-11.5
O=C(COc1ccccc1)Nc1ccccc1NS(=O)(=O)c1cccs1	0.8	-6.3	16.6	3.2	-11.3	-13.2
O=C(CN1CCCCC1)Nc1nnc(-c2ccc([N+](=O)[O-])cc2)s1	4.7	0.8	58.0*	2.5	-2.6	-8.0
CSC1=NSC2=NC(=O)/C(=C/c3coc4ccc(O)cc4c3=O)C(=N)N12	103.6*	-18.6	12.0	77.0*	36.8*	46.7*
O=C1C(Cl)=C(Nc2ccc(O)cc2)C(=O)c2ccccc21	0.1	-6.2	156.2*	-0.9	44.9*	43.9*
CCOC(=O)c1[nH]c2ccccc2c1NC(=O)NC(C)C	-0.2	-3.3	-5.0	0.8	-10.4	-9.2
COc1ccc(Nc2cc(C(=O)NCCCN3CCN(C)CC3)c3ccccc3n2)c(OC)c1	-0.8	-7.2	19.6	0.3	-10.2	-15.0
O=C(CCN1C(=O)c2ccc([N+](=O)[O-])cc2C1=O)Nc1cccc(O)c1	-1.2	-5.1	45.6*	0.4	2.7	9.7
Cc1nn(Cc2c(Cl)cccc2Cl)c(C)c1NC(=O)/C=C/c1cnn(C)c1C	1.3	-1.0	55.7*	0.8	-4.9	5.6
O=C(Nc1c2ccccc2nc2ccccc12)C(Cl)(Cl)Cl	1.3	-19.2	69.3*	0.5	1.1	1.1
Cc1cccc(/C=C/c2onc(C)c2[N+](=O)[O-])n1	-0.8	0.8	65.3*	-0.7	-10.8	-12.3
O=S(=O)(NCCc1ccncc1)c1ccc(F)cc1	0.0	-4.9	5.3	1.4	-2.7	-1.9
COc1ccc(C(=O)Nc2ccc3ccccc3n2)c(OC)c1OC	-0.6	-1.1	57.1*	0.6	-17.3	-1.2
CCCn1c(CN2CCN(C(C)=O)CC2)nc2cc(S(=O)(=O)N(C)C)ccc21	-0.1	-12.2	16.2	-0.2	-19.6	-8.7
C=CCn1c(SCC(=O)NCCO)nc2sc(C)c(C)c2c1=O	-0.3	2.1	23.7	-0.5	-4.9	-22.3
O=c1cc(-c2ccccc2)c2cc(Cl)c(O)c(CN3CCOCC3)c2o1	0.3	-6.3	65.1*	1.2	-4.1	-3.7
CC(C)COc1ccc(-c2nn(-c3ccccc3)cc2C(=O)Nc2nccs2)cc1	2.0	-3.5	5.7	2.1	38.9*	26.0
